Measurements gathered from unrelated publications.
Compare with care: the assays were run in different laboratories.
ALK: ALK tyrosine kinase receptor (ALK, Homo sapiens, UniProt Q9UM73)

C#Cc1n[nH]c2c(-c3cn(C(C)c4ccccn4)c(=O)[nH]c3=O)cc(F)cc12 (stereo not drawn)  inhibition (ALK; enzyme activity; inhibitor; 1 µM): 11.2%
O=c1[nH]c2ccccc2n1C1CCN(Cc2ccc(-c3[nH]c4cc5ncnc5cc4nc3-c3ccccc3)cc2)CC1  remaining signal (ALK; cell-free assay; 0.5 µM): 106%
Cn1cncc1[C@](O)(COc1ccc(C#N)cc1-c1ccc(OC(F)(F)F)cc1)c1ccc(C#N)cc1  remaining binding (ALK tyrosine kinase receptor (ALK, Homo sapiens, UniProt Q9UM73, C1156Y); cell-free assay; competition with immobilised ligand; 1 µM): 92%
Nc1ncc(-c2nc(N3CCOCC3)nc(N3CCOCC3)n2)c(C(F)F)n1  remaining binding (ALK tyrosine kinase receptor (ALK, Homo sapiens, UniProt Q9UM73, L1196M); cell-free assay; competition with immobilised ligand; 10 µM): 44%
CC(C)(C)c1cc(C=C(C#N)C#N)cc(Br)c1O  remaining activity (ALK; enzyme activity; inhibitor; 0.5 µM): 97.9%
COc1ncccc1-c1cnn2ccc(N3CCN(C(=O)OC(C)C)CC3)nc12  remaining binding (ALK; binding; competition with immobilised ligand; 1 µM): 100%
Cc1nn(C)cc1-c1nc2c(N3CCN(Cc4ccc(Cl)cc4)CC3)c(Cl)cnc2[nH]1  remaining binding (ALK; binding; competition with immobilised ligand; 1 µM): 100%
C#Cc1n[nH]c2c(-c3cn([C@@H](C)c4ccccc4)c(=O)[nH]c3=O)cc(F)cc12  inhibition (ALK; enzyme activity; inhibitor; 0.1 µM): 7.7%
COc1cc(Nc2ncc(F)c(Nc3ccc4c(n3)NC(=O)C(C)(C)O4)n2)cc(OC)c1OC  inhibition (ALK; binding; competition with immobilised ligand; 10 µM): 99%
